ChEMBL document CHEMBL5107947, “Estimating the cooperativity of PROTAC-induced ternary complexes using 19F NMR displacement assay” (RSC Med Chem, 2021)
The source made the active and inactive calls. No cut-off for these calls is given here.

What was measured:
[1] = target: T1, Von Hippel-Lindau disease tumor suppressor/Elongin B/Elongin C (Homo sapiens, UniProt P40337); assay: Displacement of (2S,4R)-N-(4-bromobenzyl)-4-hydroxy-1-(3,3,3-trifluoropropanoyl)pyrrolidine-2-carboxamide from VBC E3 ligase (unknown origin) binary complex assessed as inhibition constant by 19F NMR assay; format: protein-complex assay
T1 sequence (P40337 whole entry, looked up): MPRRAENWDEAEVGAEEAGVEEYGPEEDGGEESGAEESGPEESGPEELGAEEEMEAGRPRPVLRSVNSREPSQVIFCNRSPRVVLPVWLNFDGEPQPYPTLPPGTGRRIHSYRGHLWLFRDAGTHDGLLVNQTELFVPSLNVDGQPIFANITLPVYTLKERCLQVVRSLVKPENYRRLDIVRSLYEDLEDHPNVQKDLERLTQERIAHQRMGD
Outline: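 Binary competition by 19F CPMG NMR, without Brd4(2): spy molecule 19 at 50 μM, VBC at 1 μM, titrated with increasing PROTAC concentrations. Spy molecule alone and spy molecule plus VBC served as 100% and 0% displacement references.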

Homo sapiens [2] = species on record: Homo sapiens; assay: (§1) Co-operativity factor, ratio of Ki for displacement of (2S,4R)-N-(4-bromobenzyl)-4-hydroxy-1-(3,3,3-trifluoropropanoyl)pyrrolidine-2-carboxamide from VBC E3 ligase (unknown origin) binary complex assessed as inhibition constant to Ki for displacement of (2S,4R)-N-(4-bromobenzyl)-4-hydroxy-1-(3,3,3-trifluoropropanoyl)pyrrolidine-2-carboxamide from BRD4 bromodomain 2/VBC E3 ligase (unknown origin) ternary complex assessed as inhibition constant by ITC assay
[3] = target: T2, von Hippel-Lindau disease tumor suppressor/Bromodomain-containing protein 4/Elongin-B/Elongin-C (Homo sapiens, UniProt O60885+P40337+Q15369+Q15370); assay: Displacement of (2S,4R)-N-(4-bromobenzyl)-4-hydroxy-1-(3,3,3-trifluoropropanoyl)pyrrolidine-2-carboxamide from BRD4 bromodomain 2/VBC E3 ligase (unknown origin) ternary complex by 19F NMR assay; format: protein assay
T2 sequence (P40337 whole entry, looked up, other chains not shown): as the sequence (P40337 whole entry, looked up) above
T2 sequence (Q15369 whole entry, looked up, other chains not shown): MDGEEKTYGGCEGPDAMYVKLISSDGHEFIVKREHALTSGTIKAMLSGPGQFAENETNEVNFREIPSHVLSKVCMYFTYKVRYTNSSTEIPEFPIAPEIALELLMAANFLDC
T2 sequence (Q15370 whole entry, looked up, other chains not shown): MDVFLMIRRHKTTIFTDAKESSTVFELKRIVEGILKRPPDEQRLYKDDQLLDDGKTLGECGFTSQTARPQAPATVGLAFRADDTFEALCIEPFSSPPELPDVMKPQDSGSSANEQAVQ
Outline: (§2)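 19F CPMG NMR displacement of spy molecule 19 (50 μM) from VBC (1 μM) with increasing PROTAC concentrations, in the presence of 10 μM Brd4(2). Spectra of free spy molecule and spy molecule with VBC set 100% and 0% displacement.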

Homo sapiens [4] = species on record: Homo sapiens; assay: as §1, with “19F NMR” for “ITC”
[5] = target: T2, von Hippel-Lindau disease tumor suppressor/Bromodomain-containing protein 4/Elongin-B/Elongin-C; assay: Displacement of (2S,4R)-N-(4-bromobenzyl)-4-hydroxy-1-(3,3,3-trifluoropropanoyl)pyrrolidine-2-carboxamide from BRD4 bromodomain 2/VBC E3 ligase (unknown origin) ternary complex assessed as inhibition constant by 19F NMR assay; format: protein assay; outline: as §2
Homo sapiens [6] = species on record: Homo sapiens; assay: as §1, with “SPR” for “ITC”
[7] = target: T1, Von Hippel-Lindau disease tumor suppressor/Elongin B/Elongin C; assay: (§3) Displacement of (2S,4R)-N-(4-bromobenzyl)-4-hydroxy-1-(3,3,3-trifluoropropanoyl)pyrrolidine-2-carboxamide from VBC E3 ligase (unknown origin) binary complex by 19F NMR assay; format: protein-complex assay
Outline: (§4)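 Competitive 19F CPMG NMR displacement of spy molecule 19 (50 μM) from VBC (1 μM) across a titration of PROTAC concentrations. Free spy alone and spy with VBC served as the 100% and 0% displacement controls. For ternary runs Brd4(2) was present at 10 μM.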

[8] = target: T1, Von Hippel-Lindau disease tumor suppressor/Elongin B/Elongin C; assay: Binding affinity to VCB E3 ligase (unknown origin) assessed as binary equilibrium dissociation constant by 19F NMR assay; format: protein-complex assay
[9] = Displacement of (2S,4R)-N-(4-bromobenzyl)-4-hydroxy-1-(3,3,3-trifluoropropanoyl)pyrrolidine-2-carboxamide from BRD3 bromodomain 1/VBC E3 ligase (unknown origin) ternary complex assessed as inhibition constant by 19F NMR assay; parameters: species or system Homo sapiens
[10] = Displacement of (2S,4R)-N-(4-bromobenzyl)-4-hydroxy-1-(3,3,3-trifluoropropanoyl)pyrrolidine-2-carboxamide from BRD3 bromodomain 2/VBC E3 ligase (unknown origin) ternary complex assessed as inhibition constant by 19F NMR assay; parameters: species or system Homo sapiens
[11] = Displacement of (2S,4R)-N-(4-bromobenzyl)-4-hydroxy-1-(3,3,3-trifluoropropanoyl)pyrrolidine-2-carboxamide from BRD3 bromodomain 2/VBC E3 ligase (unknown origin) ternary complex by 19F NMR assay; parameters: species or system Homo sapiens
[12] = Displacement of (2S,4R)-N-(4-bromobenzyl)-4-hydroxy-1-(3,3,3-trifluoropropanoyl)pyrrolidine-2-carboxamide from BRD3 bromodomain 1/VBC E3 ligase (unknown origin) ternary complex by 19F NMR assay; parameters: species or system Homo sapiens
Homo sapiens [13] = species on record: Homo sapiens; assay: as §1, with “dual VBC” for “BRD4 bromodomain 2/VBC”, “19F NMR” for “ITC”
[14] = target: T1, Von Hippel-Lindau disease tumor suppressor/Elongin B/Elongin C; assay: Displacement of (2S,4R)-N-(4-bromobenzyl)-4-hydroxy-1-(3,3,3-trifluoropropanoyl)pyrrolidine-2-carboxamide from dual VBC E3 ligase (unknown origin) ternary complex assessed as inhibition constant by 19F NMR assay; format: protein-complex assay
Outline: (§5)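 Same 19F CPMG displacement format, with spy molecule 19 at 50 μM and VBC at 1 μM. PROTAC was titrated over a range of concentrations, with spy-only and spy+VBC spectra as the 100% and 0% displacement controls. IC50 was read as 50% dissociation of the spy–VBC complex.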

[15] = target: T1, Von Hippel-Lindau disease tumor suppressor/Elongin B/Elongin C; assay: Displacement of (2S,4R)-N-(4-bromobenzyl)-4-hydroxy-1-(3,3,3-trifluoropropanoyl)pyrrolidine-2-carboxamide from dual VBC E3 ligase (unknown origin) ternary complex by 19F NMR assay; format: protein-complex assay; outline: as §5
Homo sapiens [16] = species on record: Homo sapiens; assay: as §1, with “dual VBC” for “BRD4 bromodomain 2/VBC”
[17] = target: Von Hippel-Lindau disease tumor suppressor/Elongin B/Elongin C (Homo sapiens) (UniProt P40337+Q15370+Q15369); assay: as §3; format: protein-complex assay; outline: as §4
Sequence of Von Hippel-Lindau disease tumor suppressor/Elongin B/Elongin C (Homo sapiens) (P40337 whole entry, looked up): as the sequence (P40337 whole entry, looked up) above
Sequence of Von Hippel-Lindau disease tumor suppressor/Elongin B/Elongin C (Homo sapiens) (Q15369 whole entry, looked up): as the sequence (Q15369 whole entry, looked up, other chains not shown) above
Sequence of Von Hippel-Lindau disease tumor suppressor/Elongin B/Elongin C (Homo sapiens) (Q15370 whole entry, looked up): as the sequence (Q15370 whole entry, looked up, other chains not shown) above

Kd [8] [nM] | SMILES | Ki [1] [nM] | Ratio Ki (Homo sapiens [2]) | IC50 [3] [nM] | Ratio Ki (Homo sapiens [4]) | Ki [5] [nM] | IC50 [7] [nM] | further results
 | CC(=O)N1c2ccc(-c3ccc(C(=O)NCCOCCOCC(=O)N[C@H](C(=O)N4C[C@H](O)C[C@H]4C(=O)NCc4ccc(-c5scnc5C)cc4)C(C)(C)C)cc3)cc2[C@H](Nc2ccc(Cl)cc2)C[C@@H]1C | 529 | 0.1 | 2110 | 0.4 | 1190 | 1210 | Ratio Ki (Homo sapiens [6]): 0.2
25000 | Cc1ncsc1-c1ccc(CNC(=O)[C@@H]2C[C@@H](O)CN2C(=O)C(F)(F)F)cc1 |  |  |  |  |  |  | 
67000 | Cc1ncsc1-c1ccc(CNC(=O)[C@@H]2C[C@@H](O)CN2C(=O)CC(C)(C)C)cc1C(F)(F)F |  |  |  |  |  |  | 
 | Cc1ncsc1-c1ccc(CNC(=O)[C@@H]2[C@H](F)[C@@H](O)CN2C(=O)[C@@H](NC(=O)COCCOCCOCCNC(=O)C[C@@H]2N=C(c3ccc(Cl)cc3)c3c(sc(C)c3C)-n3c(C)nnc32)C(C)(C)C)cc1 | 2060 | 29 | 346 | 29 | 71 | 3020 | 
 | Cc1ncsc1-c1ccc(CNC(=O)[C@@H]2C[C@H](O)CN2C(=O)[C@@H](NC(=O)COCCOCCOCCOCCOCC(=O)N[C@H](C(=O)N2C[C@@H](O)C[C@H]2C(=O)NCc2ccc(-c3scnc3C)cc2)C(C)(C)C)C(C)(C)C)cc1 | 287 |  |  |  |  | 888 | 
 | Cc1ncsc1-c1ccc(CNC(=O)[C@@H]2C[C@@H](O)CN2C(=O)[C@@H](NC(=O)COCCOCCOCCNC(=O)C[C@@H]2N=C(c3ccc(Cl)cc3)c3c(sc(C)c3C)-n3c(C)nnc32)C(C)(C)C)cc1 |  |  |  |  |  |  | Ki [9]: 118 nM; Ki [10]: 153 nM; IC50 [11]: 708 nM; IC50 [12]: 660 nM
 | CC(=O)N1c2ccc(-c3ccc(C(=O)NCCOCCOCCOCCOCC(=O)N[C@H](C(=O)N4C[C@H](O)C[C@H]4C(=O)NCc4ccc(-c5scnc5C)cc4)C(C)(C)C)cc3)cc2[C@H](Nc2ccc(Cl)cc2)C[C@@H]1C | 471 | 0.6 | 1310 | 0.8 | 597 | 1140 | Ratio Ki (Homo sapiens [6]): 0.4
 | Cc1ncsc1-c1ccc(CNC(=O)[C@@H]2C[C@@H](O)CN2C(=O)[C@@H](NC(=O)COCCOCCOCCOCCOCCOCC(=O)N[C@H](C(=O)N2C[C@H](O)C[C@H]2C(=O)NCc2ccc(-c3scnc3C)cc2)C(C)(C)C)C(C)(C)C)cc1 |  |  |  |  |  |  | Ratio Ki (Homo sapiens [13]): 7; Ki [14]: 39 nM; IC50 [15]: 277 nM; Ratio Ki (Homo sapiens [16]): 7
 | Cc1ncsc1-c1ccc(CNC(=O)[C@@H]2C[C@H](O)CN2C(=O)[C@@H](NC(=O)COCCOCCOCCOCCOCCOCC(=O)N[C@H](C(=O)N2C[C@@H](O)C[C@H]2C(=O)NCc2ccc(-c3scnc3C)cc2)C(C)(C)C)C(C)(C)C)cc1 |  |  |  |  |  |  | Activity [17]: Active

SMILES | Kd [8] [nM] | Ki [1] [nM] | Ratio Ki (Homo sapiens [2]) | IC50 [3] [nM] | Ratio Ki (Homo sapiens [4]) | Ki [5] [nM] | IC50 [7] [nM] | further results
O=C(NCc1ccc(Br)cc1)[C@@H]1C[C@@H](O)CN1C(=O)CC(F)(F)F | 145000 |  |  |  |  |  |  | 
